# TRPC6 inhibitor: mouse TRPC6 channel inhibition; Q61143; HEK293-TRPC6, membrane potential dye, ACh-evoked depolarization; hits give low values; B-score at 10 µM; actives 1.1% (n = 310,000); AID 2553;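 active = B-score under library mean minus 3 SD, initial fluorescence not abnormally high, positive integrated signal ratio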;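 note: B-score derived from integrated fluorescence ratio over the kinetic read; more negative B-score means stronger inhibition of depolarization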
# TRPC4 block: TRPC4 (mouse) channel inhibition; Q9QUQ5; HEK293 TRPC4beta/mu-opioid, DAMGO-evoked Fluo4 calcium flux; hits give low values; B-score at 10 µM; actives 0.39% (n = 300,000); AID 2247;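 active = B-score over 3 SD under the library average, no early fluorescence shift, positive overall ratio signal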
# Target sequence (Q9QUQ5 whole entry, looked up): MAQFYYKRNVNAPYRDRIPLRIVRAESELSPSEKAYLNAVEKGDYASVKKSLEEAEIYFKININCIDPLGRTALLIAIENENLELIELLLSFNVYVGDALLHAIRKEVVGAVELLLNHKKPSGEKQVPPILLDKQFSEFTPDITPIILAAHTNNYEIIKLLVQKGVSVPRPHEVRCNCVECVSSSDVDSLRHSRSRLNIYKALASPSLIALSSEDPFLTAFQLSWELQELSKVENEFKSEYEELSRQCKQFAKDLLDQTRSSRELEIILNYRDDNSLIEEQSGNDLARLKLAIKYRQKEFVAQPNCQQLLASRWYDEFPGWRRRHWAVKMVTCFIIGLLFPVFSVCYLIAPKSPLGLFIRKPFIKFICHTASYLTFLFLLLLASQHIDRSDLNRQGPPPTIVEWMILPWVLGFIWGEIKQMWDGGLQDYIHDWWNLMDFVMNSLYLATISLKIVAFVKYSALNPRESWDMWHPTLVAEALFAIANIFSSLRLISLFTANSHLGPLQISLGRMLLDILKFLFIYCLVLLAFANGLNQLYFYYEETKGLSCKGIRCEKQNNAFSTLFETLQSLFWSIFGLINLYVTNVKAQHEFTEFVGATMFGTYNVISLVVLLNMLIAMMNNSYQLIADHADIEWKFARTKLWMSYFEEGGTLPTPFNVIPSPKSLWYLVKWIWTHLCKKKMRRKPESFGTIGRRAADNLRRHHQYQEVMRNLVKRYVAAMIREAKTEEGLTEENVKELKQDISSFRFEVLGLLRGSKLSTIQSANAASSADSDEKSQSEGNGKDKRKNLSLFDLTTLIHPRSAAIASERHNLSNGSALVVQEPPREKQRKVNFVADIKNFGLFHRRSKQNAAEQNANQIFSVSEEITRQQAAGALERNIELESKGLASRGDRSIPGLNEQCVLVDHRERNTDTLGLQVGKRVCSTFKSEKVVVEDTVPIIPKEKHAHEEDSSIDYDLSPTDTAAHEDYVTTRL
#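 Material: HEK293 cells with stable TRPC4beta plus mu-opioid receptor expression; probe or stimulus: DAMGO in two steps, submaximal then maximal; technique: Fluo4 calcium fluorescence by kinetic imaging, 5 s 1 Hz baseline; measure: integrated fluorescence ratio relative to baseline, converted to per-well B score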
# TRPC4 act: activators of mouse TRPC4 channel. Q9QUQ5. HEK293 TRPC4beta/mu-opioid, Fluo4 calcium fluorescence; hits give high values. B-score at 10 µM. actives 0.49% (n = 310,000). AID 2237;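 active = B-score above 5 SD of library B-scores, and initial fluorescence ratio not above library mean plus 5 SD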;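 note: positive B-score marks a calcium rise read as TRPC4 activation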
#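 Assay system: HEK293 stable line with TRPC4beta plus mu-opioid receptor. Times: dye 45 min RT, read 110 s. Measured by: kinetic Fluo4 calcium fluorescence. Measure: B score of integrated ratio. Controls: assay buffer as low control, maximal DAMGO as high control.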
# TRPC6 act: activates the mouse TRPC6 cation channel; AID 2550; HEK293-TRPC6 membrane potential dye fluorescence; hits give high values; actives 0.13% (n = 310,000); Q61143; B-score at 10 µM;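 active = B-score of the integrated fluorescence ratio above library mean plus 3 SD, and starting fluorescence ratio within library mean plus 5 SD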;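 note: higher score means more depolarization so channel activation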
# DNA FID counter: displaces DNA intercalator in HCV helicase counter-screen; DNA fluorescent intercalator displacement, fluorescence; inhibition, % at 7.9 µM; actives 0.17% (n = 290,000); AID 1845; in the data active = inhibition above about 37%;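 note: 0% = vehicle and 100% = reference compound; higher means more ethidium bromide displaced from hairpin DNA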
# TRPC4 PAM: allosterically enhances the mouse TRPC4 cation channel; HEK293 TRPC4beta/mu-opioid, DAMGO EC20, Fluo-4 Ca2+ flux; hits give high values; B-score at 10 µM; actives 0.42% (n = 310,000);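 active = B-score of calcium response area above 5 SD of library B-scores, with initial fluorescence ratio within 5 SD of library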;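 note: B-score of integrated fluorescence ratio over time as area under calcium response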
# TRPC4 spec 2: second check of whether TRPC6 inhibitors also affect mouse TRPC4; inhibition, % at 10 µM; AID 2776; HEK293 TRPC4/MOR, membrane potential dye fluorescence; channel activated by saturating DAMGO dose; actives 42% (n = 920); shares compounds with TRPC6 inhibitor;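 active = compounds whose fluorescence signal differed from control wells by over 3 SD, either direction, in both duplicate plates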
# TRPC4 spec: mouse TRPC4 off-target activity of TRPC6 inhibitors; shares compounds with TRPC6 inhibitor; HEK293 TRPC4/mu-opioid, membrane potential fluorescence; activity change, negative = inhibition, % at 10 µM; actives 61% (n = 920); AID 2777;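 active = rise or fall in signal beyond 3 SD of buffer-only wells in both replicate plates, either sign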;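 note: integrated kinetic ratio of fluorescence range over baseline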
# HEK293 MPD ctr 2-1: second check of TRPC6 inhibitor effects in parental HEK293 cells. actives 31% (n = 920). signal change vs control, % at 10 µM. parental HEK293 membrane potential dye fluorescence; maximal acetylcholine challenge after compound addition. shares compounds with TRPC6 inhibitor;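 active = membrane potential signal moving either way by over 3 SD of the maximum-effect control, in both duplicate plates, meaning non-specific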
# HEK293 MPD ctr-1: checks TRPC6 inhibitor effects in parental HEK293 cells; shares compounds with TRPC6 inhibitor; parental HEK293 membrane potential dye fluorescence; membrane potential signal change, % at 10 µM; actives 60% (n = 920); AID 2780;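 active = membrane potential signal shifting up or down by more than 3 SD of buffer-only wells, on both duplicate plates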
# HEK293 MPD ctr-2: checks TRPC6 modulator effects in parental HEK293 cells | shares compounds with TRPC6 inhibitor | AID 488924 | membrane potential signal change, % at 10 µM | membrane potential dye fluorescence | actives 51% (n = 2,400);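 active = membrane potential signal moves up or down beyond 5 SD from buffer-only wells, on both duplicate plates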
# HEK293 MPD ctr 2-2: second counter-screen for TRPC6 modulators: effect in parental HEK293 cells; shares compounds with TRPC6 inhibitor; AID 488926; inhibition, % at 10 µM; actives 14% (n = 2,400); membrane potential dye fluorescence; after compound, maximal acetylcholine stimulation;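 active = membrane potential signal drops by more than 5 SD from the mean control signal, in both duplicate plates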;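 note: plate controls were acetylcholine ECmax control wells for no effect and buffer only wells for full effect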
# TRPC4 ctr mod: mouse TRPC4 off-target activity of TRPC6 modulators | shares compounds with TRPC6 inhibitor | HEK293 TRPC4/mu-opioid, membrane potential fluorescence | percent change from control (negative = decrease, positive = increase), % at 10 µM | actives 69% (n = 2,400) | AID 488927;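 active = membrane potential signal moved up or down beyond 5 SD of buffer control wells, in both duplicate plates, actives on both sides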;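 note: plate controls were assay buffer wells for no effect and DAMGO maximal-effect wells for full effect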
# TRPC4 ctr inh 2: second check of whether TRPC6 modulators also affect mouse TRPC4. HEK293 TRPC4/mu-opioid, membrane potential dye fluorescence; stimulated with maximal-effect DAMGO. shares compounds with TRPC6 inhibitor. inhibition, % at 10 µM. actives 55% (n = 2,400);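 active = drop in membrane potential signal beyond 5 SD of the control wells in both duplicate plates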;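 note: TRPC4 counter screen for TRPC6 hits run under conditions tuned for TRPC6 not TRPC4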
# TRPC6 block conf: confirmation of mouse TRPC6 inhibitors. HEK293-TRPC6, membrane potential dye, ACh-evoked depolarization. shares compounds with TRPC6 inhibitor. actives 43% (n = 3,300). inhibition, % at 10 µM;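 active = fluorescence ratio falls more than 5 SD below the full-stimulation control mean, in both duplicate runs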;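 note: integrated fluorescence ratio of peak minus minimum over baseline after agonist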
# TRPC6 act confirm: mouse TRPC6 activator confirmation; shares compounds with TRPC6 inhibitor; HEK293-TRPC6 membrane potential dye fluorescence, FDSS; activation, % at 10 µM; actives 11% (n = 2,800);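 active = ratio signal rise beyond 5 SD above unstimulated control wells' mean, seen in both duplicate runs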;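 note: plate controls were buffer EC0 wells for no effect and acetylcholine ECmax response for full effect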
# Numbers without * were called inactive; i = inactive; · = no result given. Compounds with a hit are over-represented: about 2.3% of the library has one in this group of screens.
SMILES,TRPC6 inhibitor,TRPC4 block,TRPC4 act,TRPC6 act,DNA FID counter,TRPC4 PAM,HEK293 MPD ctr-2,HEK293 MPD ctr 2-2,TRPC4 ctr mod,TRPC4 ctr inh 2,TRPC6 block conf,TRPC6 act confirm,others
O=C(COC(=O)c1ccc(Cl)cc1[N+](=O)[O-])NC(=O)c1ccccc1,-5.9*,i,i,i,2,i,i,i,i,i,i,i,
N#Cc1ccc(C2=NC(C(F)(F)F)(C(F)(F)F)c3c(n(Cc4ccco4)c(=O)[nH]c3=O)N2)cc1,-8.3*,i,i,i,-19,i,·,·,·,·,i,i,TRPC4 spec 2=i;TRPC4 spec=-12%*;HEK293 MPD ctr 2-1=i;HEK293 MPD ctr-1=-128%*
CCOc1ccccc1NC(=O)CN(c1ccc(Cl)cc1)S(C)(=O)=O,i,i,i,i,-33,i,·,·,·,·,·,·,
COc1ccc(OC)c(-c2cc(C3CCN(c4ncccc4[N+](=O)[O-])CC3)[nH]n2)c1,i,i,i,i,-19,i,·,·,·,·,·,·,
O=C1c2ccccc2C(=O)N1CCCc1nc(-c2ccccn2)no1,-5*,i,i,i,-4,i,i,i,i,i,i,i,
CC1(C)CC(=O)C(C(c2ccc(F)cc2)C2C(=O)CC(C)(C)CC2=O)C(=O)C1,i,i,i,i,-5,i,·,·,·,·,·,·,
C=CCn1c(Oc2cc(C)ccc2C)nc2c1c(=O)n(C)c(=O)n2C,-6.2*,i,i,i,-32,i,140%*,i,30%*,41%*,i,·,
COCCCn1c(=N)c(C(N)=S)cc2c(=O)n3cccc(C)c3nc21,-6.3*,i,i,i,·,i,i,i,i,i,i,i,
O=C(O)CN1C(=O)C(=O)N(Cc2ccccc2F)C1=O,i,i,i,i,0,i,·,·,·,·,·,·,
Cc1ccc(C)n1-c1ccc(C(=O)NC2CCN(Cc3ccccc3)CC2)cc1,-5.1*,i,i,i,-10,i,i,i,i,36%*,i,i,
Cc1ccc(OCC(O)CN2CCC(Cc3ccccc3)CC2)c(C)c1 (configuration not stated),-5.3*,i,i,i,33,i,448%*,i,94%*,81%*,46%*,·,
COc1cc2c(cc1OC)-c1c(OC)c(OC)cc3ccnc(c13)C2=O,-7.9*,i,i,i,-9,i,·,·,·,·,54%*,i,TRPC4 spec 2=63%*;TRPC4 spec=-26%*;HEK293 MPD ctr 2-1=-58%*;HEK293 MPD ctr-1=-426%*
CCOC(=O)c1c(C)n(-c2ccc(C)cc2)c2ccc(OCC(O)CNCCCO)cc12 (configuration not stated),i,i,i,i,23,i,·,·,·,·,·,·,
CCOC(=O)c1c(CSc2ccccc2)n(C)c2cc(Br)c(O)c(CN(C)C)c12,-5.9*,i,i,i,2,i,i,i,i,56%*,44%*,i,
CC(C)(CSc1ccccn1)NS(=O)(=O)c1ccccc1,i,i,i,i,-7,i,·,·,·,·,·,·,
Cc1ccn2c(Nc3ccccc3C)c(-c3cccnc3)nc2c1,-5.7*,i,i,i,-22,i,-166%*,i,-32%*,77%*,46%*,i,
CCN(C(=O)COC(=O)CCS(=O)(=O)c1ccc(C)cc1)C1CCS(=O)(=O)C1 (configuration not stated),i,i,i,i,-13,i,·,·,·,·,·,·,
CNCCCOc1ccc(Cl)cc1C(C)(C)C,-6*,i,i,i,22,50*,i,i,i,i,i,i,
O=c1cc(CN2CCN(c3ccccc3)CC2)nc2scc(-c3ccccc3)n12,i,i,i,i,-20,i,·,·,·,·,·,·,
CC(=O)c1cccc(Nc2c3c(nc4ccccc24)CCC3)c1,i,i,i,i,7,i,·,·,·,·,·,·,
NNC(=O)c1sc2nc(N3CCOCC3)c3c(c2c1N)CCCC3,i,i,i,i,-18,i,·,·,·,·,·,·,
Cc1ccc(-c2ccc(C(=O)NCCCNC(=O)c3cnccn3)o2)cc1Cl,i,i,i,i,-39,i,·,·,·,·,·,·,
Cc1ccc(-n2nc3cc(C)c(N)cc3n2)cc1,i,i,i,i,0,i,·,·,·,·,·,·,
CCOC(=O)c1ccc(NC(=O)CC2C(=O)N(c3ccc(F)cc3)C(=O)N2CCC(C)C)cc1 (configuration not stated),-5.8*,i,i,i,-14,i,i,i,i,i,42%*,·,
CNCCC1Sc2ccccc2Oc2ccccc21 (configuration not stated),-5.6*,i,i,i,23,i,86%*,i,41%*,59%*,i,·,
Cc1cc(/C=N/NC(=O)c2cccc([N+](=O)[O-])c2)c(C)n1-c1ccc(Cl)cc1Cl,i,-6*,i,i,-9,i,·,·,·,·,·,·,
